{"source": "ChEMBL document CHEMBL3525967", "about": "“In vitro glucuronidation of the antibacterial triclocarban and its oxidative metabolites” (Drug Metab Dispos, 2012)", "key": {"[1]": {"test": "Drug metabolism in cynomolgus monkey liver microsomes assessed as N-glucuronide-triclocarban formation incubated for 5 mins prior to UDPGA addition measured after 30 mins by LC-UV-ESI-MS/MS analysis", "type": "ADME, Macaca fascicularis", "conditions": "0.5 h", "in_short": "(§1)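 TCC was incubated at 10 µM (2% DMSO) in 100 mM phosphate pH 7.4 with alamethicin-treated microsomes or Supersomes, 10 mM MgCl2 and 10 mM saccharolactone. After 5 min pre-incubation at 37 °C, UDPGA was added to start the reaction. Protein was raised up to 2 mg/mL. Samples were quenched in ACN with 1 µM DCC internal standard, centrifuged, and N-glucuronides detected by LC-ESI-MS/MS in SRM mode.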"}, "[2]": {"test": "Drug metabolism in human intestine microsomes assessed as N'-glucuronide-triclocarban formation incubated for 5 mins prior to UDPGA addition measured after 5 to 30 mins by LC-UV analysis", "type": "ADME", "in_short": "(§2)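 Microsomes or UGT Supersomes (5 µg protein) were held 15 min on ice with alamethicin in 100 mM potassium phosphate pH 7.4. TCC was added at 10 µM (2% DMSO) with 10 mM MgCl2 and 10 mM saccharolactone, pre-warmed 5 min at 37 °C, then started with UDPGA. Samples at 5, 10, 15 and 30 min were quenched in ACN. Product was read by LC-UV at 265 nm; rate came from regression over time, three incubations.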"}, "[3]": {"target": "T1, UDP-glucuronosyltransferase 1A6 (Homo sapiens, UniProt P19224)", "T1 sequence (P19224 whole entry)": "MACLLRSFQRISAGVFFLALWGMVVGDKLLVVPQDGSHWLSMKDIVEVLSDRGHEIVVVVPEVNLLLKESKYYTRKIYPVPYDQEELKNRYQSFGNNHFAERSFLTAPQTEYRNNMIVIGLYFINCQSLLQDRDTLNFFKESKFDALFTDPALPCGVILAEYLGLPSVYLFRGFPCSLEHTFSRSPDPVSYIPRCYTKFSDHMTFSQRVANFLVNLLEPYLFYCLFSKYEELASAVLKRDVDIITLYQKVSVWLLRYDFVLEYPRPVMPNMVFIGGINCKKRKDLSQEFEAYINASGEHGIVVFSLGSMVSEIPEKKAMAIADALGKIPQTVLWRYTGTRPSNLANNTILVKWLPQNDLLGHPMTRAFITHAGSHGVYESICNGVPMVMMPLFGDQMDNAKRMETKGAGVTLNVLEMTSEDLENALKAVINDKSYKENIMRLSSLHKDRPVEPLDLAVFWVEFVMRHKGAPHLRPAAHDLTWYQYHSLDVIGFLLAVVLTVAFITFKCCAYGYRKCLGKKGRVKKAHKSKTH", "test": "Drug metabolism assessed as human UGT1A6-mediated N-glucuronide-triclocarban formation expressed in baculovirus infected insect sf9 cells incubated for 5 mins prior to UDPGA addition measured after 5 to 30 mins by LC-UV analysis", "type": "ADME", "in_short": "as §2"}, "[4]": {"test": "Drug excretion in Swiss webster mouse urine assessed as 2'-O-glucuronide-triclocarban formation at 5 mg/kg, po by LC-MS analysis", "type": "ADME, organism-based", "parameters": "dose 5 mg/kg, route oral", "conditions": "in vivo", "in_short": "(§3)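 Mice were housed two per metabolic cage, with blank urine collected over the 24 h before dosing. TCC was given by oral gavage as a 1 mg/mL solution in 20/80 DMSO/PEG400 (v/v) at 5 mg/kg. Urine was collected at 0-24 h and 24-48 h and analysed by online LC-MS. Values are the mean of two independent experiments.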"}, "[5]": {"target": "T1, UDP-glucuronosyltransferase 1A6", "test": "Drug metabolism assessed as human UGT1A6-mediated N'-glucuronide-triclocarban formation expressed in baculovirus infected insect sf9 cells incubated for 5 mins prior to UDPGA addition measured after 5 to 30 mins by LC-UV analysis", "type": "ADME", "in_short": "as §2"}, "[6]": {"target": "T2, UDP-glucuronosyltransferase 1A9 (Homo sapiens, UniProt O60656)", "T2 sequence (O60656 whole entry)": "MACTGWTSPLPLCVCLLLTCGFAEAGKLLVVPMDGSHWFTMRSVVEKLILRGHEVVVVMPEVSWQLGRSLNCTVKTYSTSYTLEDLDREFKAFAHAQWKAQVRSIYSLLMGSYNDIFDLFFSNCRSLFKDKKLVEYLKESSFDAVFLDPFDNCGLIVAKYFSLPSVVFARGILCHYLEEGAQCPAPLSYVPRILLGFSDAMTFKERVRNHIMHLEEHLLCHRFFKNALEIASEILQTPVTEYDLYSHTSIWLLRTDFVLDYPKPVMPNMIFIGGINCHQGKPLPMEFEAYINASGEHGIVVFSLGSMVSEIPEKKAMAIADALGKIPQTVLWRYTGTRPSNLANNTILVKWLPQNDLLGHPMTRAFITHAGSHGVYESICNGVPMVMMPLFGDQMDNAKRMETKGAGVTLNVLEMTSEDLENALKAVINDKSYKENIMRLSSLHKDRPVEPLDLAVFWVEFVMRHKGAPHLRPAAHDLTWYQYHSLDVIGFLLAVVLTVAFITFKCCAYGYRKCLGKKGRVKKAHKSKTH", "test": "Drug metabolism assessed as human UGT1A9-mediated N-glucuronide-triclocarban formation expressed in baculovirus infected insect sf9 cells incubated for 5 mins prior to UDPGA addition measured after 30 mins by LC-ESI-MS analysis", "type": "ADME", "conditions": "sf9, 0.5 h", "in_short": "as §1"}, "[7]": {"test": "Drug excretion in Sprague-Dawley rat urine assessed as 3'-O-glucuronide-triclocarban formation at 1 mg/kg, po by LC-MS analysis", "type": "ADME, organism-based", "parameters": "dose 1 mg/kg, route oral", "conditions": "in vivo"}, "[8]": {"target": "T2, UDP-glucuronosyltransferase 1A9", "test": "Drug metabolism assessed as human UGT1A9-mediated N-glucuronide-triclocarban formation expressed in baculovirus infected insect sf9 cells incubated for 5 mins prior to UDPGA addition measured after 5 to 30 mins by LC-UV analysis", "type": "ADME", "in_short": "as §2"}, "[9]": {"test": "Drug excretion in Sprague-Dawley rat urine assessed as N-glucuronide-triclocarban formation at 1 mg/kg, po by LC-MS analysis", "type": "ADME, organism-based", "parameters": "dose 1 mg/kg, route oral", "conditions": "in vivo"}, "[10]": {"test": "Drug metabolism in human kidney microsomes assessed as N'-glucuronide-triclocarban formation incubated for 5 mins prior to UDPGA addition measured after 5 to 30 mins by LC-UV analysis", "type": "ADME", "in_short": "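Pooled human kidney or liver microsomes (liver: 25 mixed-gender donors), 5 µg protein, in 200 µL 100 mM potassium phosphate pH 7.4. Alamethicin pre-treated on ice 15 min. Final 10 µM TCC (2% DMSO), with 10 mM MgCl2 and 10 mM saccharolactone, preincubated 5 min at 37 °C. Started with UDPGA (20 mM stock). Sampled at 5, 10, 15 and 30 min into ACN containing 1 µM DCC internal standard.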"}, "[11]": {"test": "Drug metabolism in B6C3F1 mouse liver microsomes assessed as N-glucuronide-triclocarban formation incubated for 5 mins prior to UDPGA addition measured after 30 mins by LC-UV-ESI-MS/MS analysis", "type": "ADME", "conditions": "0.5 h", "in_short": "as §1"}, "[12]": {"test": "Drug excretion in Swiss webster mouse urine assessed as 3'-O-glucuronide-triclocarban formation at 5 mg/kg, po by LC-MS analysis", "type": "ADME, organism-based", "parameters": "dose 5 mg/kg, route oral", "conditions": "in vivo", "in_short": "as §3"}}, "data": [{"smiles": "O=C(Nc1ccc(Cl)cc1)Nc1ccc(Cl)c(Cl)c1", "note": "[TRICLOCARBAN]", "values": [{"measurement": "Drug metabolism", "setting": "[1]", "value": "metabolite_detected"}, {"measurement": "Drug metabolism", "setting": "[2]", "value": "metabolite_not_detected"}, {"measurement": "Drug metabolism", "setting": "[3]", "value": "metabolite_not_detected"}, {"measurement": "Drug excretion", "setting": "[4]", "value": "metabolite_detected"}, {"measurement": "Drug metabolism", "setting": "[5]", "value": "metabolite_not_detected"}, {"measurement": "Drug metabolism", "setting": "[6]", "value": "metabolite_detected"}, {"measurement": "Drug excretion", "setting": "[7]", "value": "metabolite_detected"}, {"measurement": "Drug metabolism", "setting": "[8]", "value": "metabolite_not_detected"}, {"measurement": "Drug excretion", "setting": "[9]", "value": "metabolite_not_detected"}, {"measurement": "Drug metabolism", "setting": "[10]", "value": "metabolite_not_detected"}, {"measurement": "Drug metabolism", "setting": "[11]", "value": "metabolite_detected"}, {"measurement": "Drug excretion", "setting": "[12]", "value": "metabolite_detected"}]}]}
